Assay results from ChEMBL document CHEMBL4823270, “A first-in-class anticancer dual HDAC2/FAK inhibitors bearing hydroxamates/benzamides capped by pyridinyl-1,2,4-triazoles” (Eur J Med Chem, 2021).
Calls of active or inactive are those of the source. No cut-off for these calls is given here.

Key:
HCT-116 = assay: Growth inhibition of human HCT-116 cells at 10 uM incubated for 24 hrs by MTT assay relative to control; assay type: functional; settings: read-out: GI
In short: (§1)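 Cells seeded at 1 × 10^4 per well, cultured overnight, then exposed to 10 μM compound or DMSO (negative control) for 24 h. After a PBS wash, MTT (2 mg/ml) was added for 4 h at 37°C and formazan dissolved in DMSO. OD read at 570 nm. Growth inhibition = 1 − (OD treated/OD control); at least three independent experiments.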

HT-29 = assay: Growth inhibition of human HT-29 cells at 10 uM incubated for 24 hrs by MTT assay relative to control; assay type: functional; settings: read-out: GI; in short: as §1
CAKI-1 [1] = assay: Growth inhibition of human CAKI-1 cells at 10 uM incubated for 24 hrs by MTT assay relative to control; assay type: functional; settings: read-out: GI; in short: as §1
A498 [2] = assay: Antiproliferative activity against human A498 cells assessed as cell growth inhibition incubated for 24 hrs by MTT assay; assay type: functional, cell-based; settings: A498, 24 h
CAKI-1 [3] = assay: Antiproliferative activity against human CAKI-1 cells assessed as cell growth inhibition incubated for 24 hrs by MTT assay; assay type: functional, cell-based; settings: CAKI-1, 24 h
Histone deacetylase 2 [4] = molecular target: T1, Histone deacetylase 2 (Homo sapiens, UniProt Q92769); assay: Inhibition of human full-length recombinant HDAC2 preincubated for 5 mins followed by HDAC substrate addition and further incubated for 45 mins by fluorescence microplate reader assay
Histone deacetylase 3 = Histone deacetylase 3 (Homo sapiens, UniProt O15379); assay: Inhibition of human full-length recombinant HDAC3 preincubated for 5 mins followed by HDAC substrate addition and further incubated for 45 mins by fluorescence microplate reader assay
[5] = molecular target: T2, Protein deacetylase HDAC6 (Homo sapiens, UniProt Q9UBN7); assay: Inhibition of human full-length recombinant HDAC6 preincubated for 5 mins followed by HDAC substrate addition and further incubated for 45 mins by fluorescence microplate reader assay
T2 sequence (Q9UBN7 whole entry): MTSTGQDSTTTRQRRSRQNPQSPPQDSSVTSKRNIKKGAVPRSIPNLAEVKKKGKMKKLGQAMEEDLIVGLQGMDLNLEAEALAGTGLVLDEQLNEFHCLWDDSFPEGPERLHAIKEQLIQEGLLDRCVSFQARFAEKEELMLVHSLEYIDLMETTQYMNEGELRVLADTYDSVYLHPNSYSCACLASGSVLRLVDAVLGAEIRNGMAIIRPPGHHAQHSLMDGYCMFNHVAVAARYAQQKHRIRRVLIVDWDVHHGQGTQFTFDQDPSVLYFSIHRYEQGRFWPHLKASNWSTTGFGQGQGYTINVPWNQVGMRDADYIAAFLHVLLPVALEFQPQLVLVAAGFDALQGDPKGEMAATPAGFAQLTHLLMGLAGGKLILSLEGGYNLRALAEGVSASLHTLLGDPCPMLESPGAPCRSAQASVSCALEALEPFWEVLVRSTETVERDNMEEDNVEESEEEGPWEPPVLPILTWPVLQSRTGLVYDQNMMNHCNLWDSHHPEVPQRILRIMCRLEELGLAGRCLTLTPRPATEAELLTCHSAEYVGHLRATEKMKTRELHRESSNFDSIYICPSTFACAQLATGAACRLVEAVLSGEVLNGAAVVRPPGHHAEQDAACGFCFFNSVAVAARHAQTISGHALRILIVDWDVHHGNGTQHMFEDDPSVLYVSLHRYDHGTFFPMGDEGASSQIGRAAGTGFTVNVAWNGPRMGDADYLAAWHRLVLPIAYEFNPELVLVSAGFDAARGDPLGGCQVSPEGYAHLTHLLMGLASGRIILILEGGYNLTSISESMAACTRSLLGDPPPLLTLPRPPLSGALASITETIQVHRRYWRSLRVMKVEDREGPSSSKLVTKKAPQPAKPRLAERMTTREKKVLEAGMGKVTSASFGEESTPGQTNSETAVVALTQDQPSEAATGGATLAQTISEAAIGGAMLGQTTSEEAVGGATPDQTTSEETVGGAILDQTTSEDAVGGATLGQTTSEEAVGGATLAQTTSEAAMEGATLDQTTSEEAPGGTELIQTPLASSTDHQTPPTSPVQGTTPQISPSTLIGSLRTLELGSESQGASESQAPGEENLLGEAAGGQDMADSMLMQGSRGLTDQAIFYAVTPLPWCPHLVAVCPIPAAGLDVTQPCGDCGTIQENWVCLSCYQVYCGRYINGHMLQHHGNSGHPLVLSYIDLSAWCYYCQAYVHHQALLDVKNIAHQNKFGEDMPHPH

Histone deacetylase 2 [6] = molecular target: T1, Histone deacetylase 2; assay: Inhibition of HDAC2 in human CAKI-1 cells assessed as reduction in HDAC2 expression by Western blot analysis; assay type: cell-based
In short: (§2)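 40 μg protein (Bradford) resolved by SDS-PAGE, transferred to PVDF, blocked 1 h in milk or BSA. Primary antibody overnight, HRP secondary 1 h, ECL detection; β-actin as loading control.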

Focal adhesion kinase 1 [7] = molecular target: T3, Focal adhesion kinase 1 (Homo sapiens, UniProt Q05397); assay: Inhibition of FAK in human A498 cells assessed as reduction in FAK phosphorylation by Western blot analysis; assay type: cell-based; in short: as §2
A498 [8] = assay: Induction of cell cycle arrest in human A498 cells assessed as accumulation at G2/M phase incubated for 24 hrs by propidium iodide based flow cytometry analysis (reference value: 18 %); assay type: functional
In short: (§3)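 Cells at 1 × 10^5/mL treated with 0.75 or 1.5 μM compound or DMSO (negative control) for 24 h, harvested and washed in PBS. Fixed by dropwise ice-cold 80% ethanol with vortexing, held overnight, washed twice, PI-stained 20 min in the dark. Phase distribution read by flow cytometry.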

CAKI-1 [9] = assay: Induction of cell cycle arrest in human CAKI-1 cells assessed as accumulation at G2/M phase incubated for 24 hrs by propidium iodide based flow cytometry analysis (reference value: 5.5 %); assay type: functional; in short: as §3
A498 [10] = assay: Induction of apoptosis in human A498 cells at 0.75 to 1.5 uM measured after 24 hrs by Annexin-V/propidium iodide staining based flow cytometry relative to control; assay type: functional; settings: dose 0.75-1.5 µM
In short: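 Cells in supplemented medium with 10% FBS at 37 °C, 5% CO2, exposed to 0.75 or 1.5 μM compound, or DMSO as negative control, for 24 h. Apoptosis assessed by annexin V/PI staining per kit instructions, then flow cytometry; apoptotic cell percentage quantified against control.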

Histone deacetylase 2 [11] = molecular target: T1, Histone deacetylase 2; assay: Inhibition of HDAC2 in human A498 cells assessed as reduction in HDAC2 expression pretreated for 12 weeks followed by treatment for last 24 hrs by Western blot analysis; assay type: cell-based; settings: time 85.0 day
Focal adhesion kinase 1 [12] = molecular target: T3, Focal adhesion kinase 1; assay: Inhibition of FAK in human A498 cells assessed as reduction in FAK phosphorylation pretreated for 12 weeks followed by treatment for last 24 hrs by Western blot analysis; assay type: cell-based; settings: time 85.0 day
A498 [13] = assay: Induction of apoptosis in human A498 cells assessed as activation of caspase-8 measured after 24 hrs by ELISA relative to control; assay type: functional
A498 [14] = assay: Induction of apoptosis in human A498 cells assessed as activation of caspase-9 measured after 24 hrs by ELISA relative to control; assay type: functional
A498 [15] = assay: Induction of cell cycle arrest in human A498 cells assessed as decrease in cell population at G1 phase at 1.5 uM incubated for 24 hrs by propidium iodide based flow cytometry analysis; assay type: functional; in short: as §3

T1 sequence (Q92769 whole entry): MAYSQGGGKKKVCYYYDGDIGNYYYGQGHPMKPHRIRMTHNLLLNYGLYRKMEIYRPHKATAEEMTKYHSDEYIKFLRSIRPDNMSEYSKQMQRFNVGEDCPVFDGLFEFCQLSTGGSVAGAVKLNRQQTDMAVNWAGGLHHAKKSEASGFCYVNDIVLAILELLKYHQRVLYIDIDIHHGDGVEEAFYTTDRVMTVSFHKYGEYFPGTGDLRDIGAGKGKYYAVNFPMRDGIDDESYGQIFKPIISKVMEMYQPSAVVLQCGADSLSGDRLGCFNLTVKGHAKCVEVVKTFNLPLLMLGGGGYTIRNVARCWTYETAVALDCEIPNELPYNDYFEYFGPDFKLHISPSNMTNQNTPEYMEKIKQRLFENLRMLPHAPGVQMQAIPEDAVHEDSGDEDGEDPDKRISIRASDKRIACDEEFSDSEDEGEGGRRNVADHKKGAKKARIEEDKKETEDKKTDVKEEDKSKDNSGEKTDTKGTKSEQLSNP
T3 sequence (Q05397 2-1052 limits assumed): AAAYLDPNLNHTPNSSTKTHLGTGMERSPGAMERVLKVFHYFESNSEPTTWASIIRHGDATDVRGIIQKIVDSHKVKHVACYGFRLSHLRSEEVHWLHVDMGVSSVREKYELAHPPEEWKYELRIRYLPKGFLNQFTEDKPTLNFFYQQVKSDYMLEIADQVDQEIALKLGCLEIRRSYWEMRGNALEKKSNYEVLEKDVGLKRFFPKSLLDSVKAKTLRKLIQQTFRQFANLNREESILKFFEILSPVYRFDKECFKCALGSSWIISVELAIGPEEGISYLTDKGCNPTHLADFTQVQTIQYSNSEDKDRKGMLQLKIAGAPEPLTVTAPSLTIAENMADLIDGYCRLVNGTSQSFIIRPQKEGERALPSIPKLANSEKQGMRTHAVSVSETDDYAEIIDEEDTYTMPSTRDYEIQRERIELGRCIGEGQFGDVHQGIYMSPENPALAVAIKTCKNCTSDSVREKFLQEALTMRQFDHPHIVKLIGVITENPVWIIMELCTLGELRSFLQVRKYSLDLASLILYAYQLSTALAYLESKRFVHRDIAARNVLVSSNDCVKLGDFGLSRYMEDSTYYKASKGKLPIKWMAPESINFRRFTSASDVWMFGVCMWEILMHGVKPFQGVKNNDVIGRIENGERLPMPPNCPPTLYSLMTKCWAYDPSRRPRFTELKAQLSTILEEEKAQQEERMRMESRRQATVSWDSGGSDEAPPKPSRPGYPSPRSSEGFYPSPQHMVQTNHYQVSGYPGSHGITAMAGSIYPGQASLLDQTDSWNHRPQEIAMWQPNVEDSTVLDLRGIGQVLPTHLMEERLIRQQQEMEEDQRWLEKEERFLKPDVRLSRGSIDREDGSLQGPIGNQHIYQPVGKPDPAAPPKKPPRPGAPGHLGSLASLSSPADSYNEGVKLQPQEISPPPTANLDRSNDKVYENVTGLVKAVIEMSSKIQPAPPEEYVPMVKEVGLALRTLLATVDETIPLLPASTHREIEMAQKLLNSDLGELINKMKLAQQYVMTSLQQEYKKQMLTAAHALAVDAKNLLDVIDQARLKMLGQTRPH
Sequence of Histone deacetylase 3 (O15379 whole entry): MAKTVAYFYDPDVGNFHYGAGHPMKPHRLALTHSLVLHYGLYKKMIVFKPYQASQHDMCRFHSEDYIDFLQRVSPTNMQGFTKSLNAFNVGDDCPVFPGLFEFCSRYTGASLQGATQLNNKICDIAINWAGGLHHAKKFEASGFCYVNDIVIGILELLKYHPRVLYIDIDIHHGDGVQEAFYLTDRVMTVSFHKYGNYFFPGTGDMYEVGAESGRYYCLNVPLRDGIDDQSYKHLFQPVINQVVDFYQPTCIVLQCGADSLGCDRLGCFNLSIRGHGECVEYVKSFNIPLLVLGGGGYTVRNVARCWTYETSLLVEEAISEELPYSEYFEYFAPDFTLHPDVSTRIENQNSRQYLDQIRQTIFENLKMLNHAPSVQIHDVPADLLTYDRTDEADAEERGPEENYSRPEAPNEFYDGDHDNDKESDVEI

With `Cn1c(SCCCCCC(=O)NO)nnc1-c1ccncc1` the inhibition of growth at 10 µM (HCT-116) was 60.1%, the inhibition of growth at 10 µM (HT-29) was 68.3% and the inhibition of growth at 10 µM (CAKI-1 [1]) was 98.1%. It also gave an IC50 (A498 [2]) of 950 nM, an IC50 (CAKI-1 [3]) of 1230 nM and an IC50 (Histone deacetylase 2 [4]) of 90 nM. The IC50 (Histone deacetylase 3) was 3410 nM, the IC50 [5] was 13900 nM and the inhibition (Histone deacetylase 2 [6]) was “Active”. The inhibition (Focal adhesion kinase 1 [7]) was “Active”, the Activity (A498 [8]) was 65% and the Activity (CAKI-1 [9]) was 35%. The Activity (A498 [10]) was 50%, the inhibition (Histone deacetylase 2 [11]) was “Active” and the inhibition (Focal adhesion kinase 1 [12]) was “Active”. For the same compound, the “fold change (FC)” value (A498 [13]) was 3, the “fold change (FC)” value (A498 [14]) was 6 and the Activity (A498 [15]) was “Active”.
